# Rows were chosen to be rich in hits. Some 2.9% of all compounds tested hit in one or more screens of this group.
# CHO-K1 Ca antag: M1 antagonist counterscreen hit in parental CHO-K1 cells; ATP-induced calcium, Fluo-8 fluorescence; inhibition, % at 3 µM; 360,000 tested, 0.6% active; AID 602250;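 active = inhibition above a per-plate cutoff, the plate's mean sample inhibition plus 3 SD, cut at about 24% in these data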;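 note: 0% = DMSO plus EC80 ATP and 100% = DMSO alone without ATP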
# OX1R antag-1: blocks the human orexin 1 receptor | inhibition, % at 6.6 µM | O43613 | 330,000 tested, 1.8% active | OX1R-expressing cells, FRET antagonist read-out | AID 485270; in the data active = inhibition mostly above about 38%, no sharp cut-off; inactive = mostly below about 40%;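 note: 0% = agonist challenge alone and 100% = reference antagonist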
# Target sequence (O43613 whole entry, looked up): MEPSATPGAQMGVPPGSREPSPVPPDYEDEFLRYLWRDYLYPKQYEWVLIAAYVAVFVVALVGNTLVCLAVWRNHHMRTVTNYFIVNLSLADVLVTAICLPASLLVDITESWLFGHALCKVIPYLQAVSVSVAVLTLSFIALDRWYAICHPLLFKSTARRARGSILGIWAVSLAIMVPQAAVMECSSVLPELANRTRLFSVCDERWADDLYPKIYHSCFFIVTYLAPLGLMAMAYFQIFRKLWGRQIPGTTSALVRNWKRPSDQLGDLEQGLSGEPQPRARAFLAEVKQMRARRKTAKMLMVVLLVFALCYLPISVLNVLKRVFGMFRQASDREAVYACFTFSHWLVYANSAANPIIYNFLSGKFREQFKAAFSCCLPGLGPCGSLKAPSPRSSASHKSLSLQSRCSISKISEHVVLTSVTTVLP
# CHO parental Ca: signal in parental CHO cells, OX1R antagonist counter-screen. inhibition, % at 5.6 µM. AID 463079. parental CHO-K1, ATP-induced calcium, Fluo-8 fluorescence. 330,000 tested, 0.63% active;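 active = inhibition above that plate's mean sample inhibition plus 3 SD, cut at about 26% in these data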;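 note: 0% = ATP-challenged DMSO wells and 100% = DMSO wells without ATP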
#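 Test system: untransfected parental CHO cell line; also added: ATP stimulus; dosing: 5.6 µM, single dose; signal: calcium-sensitive Fluo-8 fluorescence; measure: percent inhibition of ATP-evoked calcium rise, normalized to controls; benchmarks: low control ATP plus DMSO, high control DMSO only; replication: one well per compound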
# M1 PAM parental: counter-screen for M1 PAMs: effect in parental CHO-K1 cells. activation, % at 3 µM. 360,000 tested, 0.02% active. ATP EC20, Fluo-8 calcium fluorescence; 0% at ATP EC20, 100% at ATP max;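 active = activation above the run cutoff, the mean activation of all test compounds plus 3 SD, cut at about 40% in these data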;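 note: peak over basal fluorescence ratio in a 140 s read after ATP addition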
# OX1R antag-2: antagonists of human orexin 1 receptor. 330,000 tested, 0.43% active. CHO/OX1R cells, Fluo-8 calcium fluorescence, orexin A. inhibition, % at 5 µM. AID 434989. O43613;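 active = inhibition above its plate's threshold, mean inhibition of all tested compounds on the plate plus 3 SD, cut at about 37% in these data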;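 note: 0% = orexin A challenge wells and 100% = SB-334867-A antagonist wells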
# M1 ag parental: M1 agonist counterscreen hit in parental CHO-K1 cells; Fluo-8 calcium fluorescence; scaled to maximal ATP response, vehicle zero; activation, % at 3 µM; 360,000 tested, 0.48% active; AID 602248; in the data active = activation above about 15%;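 note: untransfected CHO-K1 host cells lacking M1 receptor as counterscreen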
# Active calls of the source: *; / = no result given.
SMILES,CHO-K1 Ca antag,OX1R antag-1,CHO parental Ca,M1 PAM parental,OX1R antag-2,M1 ag parental
Cc1ccc(N(CC(=O)N2CC(=O)Nc3ccccc32)S(=O)(=O)c2ccc3c(c2)OCCO3)cc1,29.1*,1.9,-25.7,-2.6,-20.7,0.3
Cn1ccnc1C(O)c1ccccc1 (stereo unspecified),-7.1,13.5,2.3,22.2,-3.2,0.4
COc1ccccc1-n1cc(C(=O)NCC(=O)N2CCN(Cc3ccccc3)CC2)c2ccccc2c1=O,-18.4,30.2,-0.1,10.6,-32.9,1.1
CC(C)(C)C(=O)NC(=S)NNC(=O)c1ccc(-c2ccccc2)cc1,95.1*,-5.0,100.3*,-25.9,102.7*,107.0*
CC(C)Nc1oc(-c2cccc3ccccc23)nc1C#N,-8.0,5.8,-7.9,-1.3,-20.3,0.2
Cc1cc(C(=O)Nc2ccc(S(=O)(=O)N3CCCC3)cc2)cs1,25.2*,0.0,1.6,-13.2,-13.0,0.6
COC(=O)NNC(=O)c1ccc(Cl)cc1Cl,-12.8,20.8,-13.9,18.2,-2.7,0.5
Cc1cc(C)nc(NC(=O)c2ccc(C)c([N+](=O)[O-])c2)n1,-11.6,64.8,-8.9,18.3,-4.3,0.8
CS(=O)(=O)c1cccc(C(=O)Nc2cccc(-c3nc4ccccc4[nH]3)c2)c1,-2.4,13.1,-1.0,13.6,-6.2,3.3
c1ccc(Nc2ccc3c4c(cccc24)CC3)cc1,39.9*,11.3,6.4,8.1,0.8,39.8*
O=C(Nc1ccc(S(=O)(=O)N2CCCC2)cc1)c1ccc(CN2CCc3ccccc3C2)cc1,17.7,26.9,38.5*,4.2,49.1*,14.0
O=c1cc(-c2ccccc2O)nc(-c2ccccc2)[nH]1,-9.9,31.3,-7.5,13.3,-9.5,5.7
O=C(CCCSc1nc2ccccc2[nH]1)NCc1ccccc1F,-0.5,14.5,-18.8,18.4,-26.5,16.6*
Cc1ccc(NC(=O)c2cc(-c3ccco3)on2)cc1C,2.5,14.5,-9.0,-2.8,-10.1,1.1
CNC(=O)Nc1cccc(-c2ccnc(C)n2)c1,-2.3,0.3,10.2,-2.0,-4.9,19.9*
CC1=C(C(N)=O)C(c2ccc(Br)cc2)n2nc(CCCO)nc2N1 (stereo unspecified),-14.0,-5.7,-0.2,21.6,-23.1,4.8
CSc1ccccc1NS(=O)(=O)c1ccccc1,25.3*,12.4,-9.8,-7.6,-7.5,-0.4
Cc1cccc(NC(=O)CSc2nnc(CCC(=O)Nc3ccc(C)c(Cl)c3)n2C)c1,-8.0,20.0,-9.7,-8.8,-26.9,0.0
CCN(c1nc(N)c(C(=O)N=C(N)N)nc1Cl)C(C)C,-2.4,40.3,-4.4,12.4,-1.4,0.1
COc1cccc(OC)c1OCCN1CCC(C(=O)NC(c2ccc3c(c2)OCO3)c2ccccn2)CC1 (stereo unspecified),9.5,/,/,-0.8,/,0.6
O=C1NC[C@H](c2ccccc2)N(CCC23CC4CC(CC(C4)C2)C3)C1=O,9.2,-0.9,-11.9,14.3,-10.1,-0.8
CCn1ccc(C(=O)Nc2ccccc2Cl)n1,-9.9,15.0,-6.5,13.1,-3.4,-0.4
CC(C)(C)OC(=O)NCc1ccc(CNC(=O)c2nc[nH]c2C(=O)NCc2ccc(CNC(=O)OC(C)(C)C)cc2)cc1,29.1*,0.0,1.8,-18.2,20.5,-0.9
C=CCc1ccccc1OCCNCCCOC,23.7*,30.0,-11.2,-16.3,-11.0,-0.3
CCOc1ccc(NC(=O)/C(C=Nc2ccccc2)=C(\C)O)cc1,-12.4,15.5,-22.9,2.5,-35.8,-1.1
SMILES,CHO-K1 Ca antag,OX1R antag-1,CHO parental Ca,M1 PAM parental,OX1R antag-2,M1 ag parental
CC(=O)Nc1ccc(C(=O)COC(=O)C2CC2)c(F)c1,27.7*,/,/,-30.3,/,0.2
CCOC(=O)c1ccc(NC(=O)c2ccc(CN3CCc4ccccc4C3)cc2)cc1,-8.1,17.3,-1.7,15.3,-12.3,5.0
CSc1ccc(S(=O)(=O)NCC(=O)OCC(=O)NCCc2ccccc2)cc1[N+](=O)[O-],-5.2,36.8*,-19.3,15.1,-21.6,3.2
Nc1nonc1N/N=C/c1c(O)ccc2ccccc12,9.9,72.4,23.5,-8.5,50.2*,1.7
CN(C)c1ccc(NC(=O)/C=C/c2ccccc2Cl)cc1,17.8,64.0*,-15.9,-8.3,-7.8,0.5
Cc1ccccc1S(=O)(=O)Cc1ccc(C(=O)NCCCN2CCCC(C)C2)o1 (stereo unspecified),-3.0,6.9,-16.6,22.9,-20.8,0.1
Cc1ccc(NC2=C(Cl)C(=O)c3ccccc3C2=O)cc1,-5.2,29.0,31.3,18.2,28.1,0.1
COc1ccc(C(=O)/C(C#N)=N/Nc2ccccc2[N+](=O)[O-])cc1,-9.0,32.6,-4.0,24.0,0.8,5.1
O=C(C[n+]1cccc2ccccc21)c1ccccc1,-0.5,34.2,-8.5,8.4,-4.0,1.2
COc1cc(OC)cc(C(=O)NCCNc2nc3cc(C)cc(C)c3cc2C#N)c1,-9.4,53.1*,-24.2,2.1,2.9,1.1
CN(NS(=O)(=O)c1ccc(Br)cc1)c1nc(C(F)(F)F)nc2ccccc12,-11.6,62.7*,16.6,14.5,-16.5,6.0
COc1ccc(CCNC(=O)c2cc(=O)c3cc(C)ccc3o2)cc1OC,-7.0,17.8,7.9,-6.4,-3.8,17.3*
Cc1ccccc1OCC(=O)N1N=C(C(F)(F)F)CC1(O)C(C)(C)C (stereo unspecified),-22.1,23.2,33.0*,13.1,17.3,0.3
Fc1cccc(CNc2ncnc3cc(Cl)ccc23)c1F,22.6,22.5,-3.3,4.0,-17.7,15.2*
O=c1nc(N2CCCC2)nc(Nc2ccccc2)[nH]1,-15.0,3.7,-1.2,13.7,-11.0,0.5
COc1cc(CNCc2ccc(Br)cc2)cc(OC)c1,18.5,4.5,-7.0,-12.0,-11.1,15.1*
CCN(CC)S(=O)(=O)c1ccc(S(=O)(=O)Nc2ccc3c(c2)oc2ccccc23)cc1,24.9*,12.3,8.0,-6.2,-0.8,0.2
O=C(CSCc1nc2ccccc2[nH]1)Nc1ccc2ccccc2c1,-21.6,24.9,-15.4,-7.5,10.7,0.6
Cc1cc(C(=O)Nc2ccc(N3CCCC3)c(Cl)c2)ccc1[N+](=O)[O-],1.6,55.3*,-2.4,9.3,2.7,6.1
CCn1c2ccccc2c2cc(NC(=O)CNCc3ccccc3OC)ccc21,-5.5,20.2,-5.1,9.7,-20.1,8.8
CCC(C)c1ccc(NC(=S)NCCn2cc(Cl)cn2)cc1 (stereo unspecified),-7.4,18.7,45.1*,-1.6,32.4,1.8
COc1ccc(CC(=O)N(Cc2ccccc2)c2ccccc2)cc1S(=O)(=O)N1CCOCC1,-3.8,58.0*,-11.9,17.9,-6.8,13.2

# Assay outcomes as filed in PubChem BioAssay.
